From ChEMBL document CHEMBL1681766, “Structure and property based design of factor Xa inhibitors: pyrrolidin-2-ones with aminoindane and phenylpyrrolidine P4 motifs” (Bioorg Med Chem Lett, 2011)

Legend:
Assay type in all cases: ADME, organism-based
[1] = Volume of distribution at steady state in iv/po dosed Sprague-Dawley rat; conditions: in vivo, read-out: Vdss
In short: (§1)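 Male Sprague-Dawley rats dosed by intravenous and by oral routes. Pharmacokinetic parameters are derived from these studies.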

[2] = Half life in iv/po dosed Sprague-Dawley rat; conditions: in vivo; in short: as §1
[3] = Plasma clearance in iv/po dosed Sprague-Dawley rat; in short: as §1
[4] = Oral bioavailability in Sprague-Dawley rat; conditions: in vivo; in short: as §1

Row | Vd [1] [L/kg] | half-life [2] [h] | clearance [3] [mL/min/kg] | bioavailability [4] [%] | SMILES
1 | 0.8 | 1.4 | 11 | 41 | CN1CCCC1c1ccc(N2CC[C@H](NS(=O)(=O)/C=C/c3ccc(Cl)s3)C2=O)c(F)c1 (mixture of isomers)
2 | 2 | 4.4 | 6 | 61 | CN(C)[C@H]1CCc2cc(N3CC[C@H](NS(=O)(=O)c4ccc5cc(Cl)ccc5c4)C3=O)ccc21
3 | 1.7 | 3.4 | 7.6 | 27 | CN(C)[C@@H]1CCc2cc(N3CC[C@H](NS(=O)(=O)c4ccc5cc(Cl)ccc5c4)C3=O)ccc21
4 | 1.1 | 1.7 | 9.5 | 57 | CN(C)C1CCc2cc(N3CC[C@H](NS(=O)(=O)/C=C/c4ccc(Cl)s4)C3=O)ccc21 (mixture of isomers)
5 | 0.9 | 5.4 | 2.2 | – | CNC1CCc2cc(N3CC[C@H](NS(=O)(=O)/C=C/c4ccc(Cl)s4)C3=O)ccc21 (mixture of isomers)

The remaining lines, values behind:

Row | SMILES | Vd [1] [L/kg] | half-life [2] [h] | clearance [3] [mL/min/kg] | bioavailability [4] [%]
6 | O=C1[C@@H](NS(=O)(=O)c2ccc3c(Cl)c[nH]c3c2)CCN1c1ccc(C2CCCN2)cc1F (mixture of isomers) | 0.8 | 11 | 1.3 | < 1
7 | O=C1[C@@H](NS(=O)(=O)c2ccc3cc(Cl)ccc3c2)CCN1c1ccc([C@@H]2CCCN2)cc1F | 1.7 | 7.5 | 2.8 | 38
8 | O=C1[C@@H](NS(=O)(=O)c2ccc3cc(Cl)ccc3c2)CCN1c1ccc(C2CCCN2)cc1F (mixture of isomers) | 1.9 | 9 | 2.7 | 24
9 | O=C1[C@@H](NS(=O)(=O)/C=C/c2ccc(Cl)s2)CCN1c1ccc(C2CCCN2)cc1F (mixture of isomers) | 0.7 | 3.4 | 2.8 | 52
10 | CNC1CCc2cc(N3CC[C@H](NS(=O)(=O)c4ccc5cc(Cl)ccc5c4)C3=O)ccc21 (mixture of isomers) | 2.4 | 12.4 | 2.5 | 25
11 | O=C1[C@@H](NS(=O)(=O)c2ccc3cc(Cl)ccc3c2)CCN1c1ccc([C@H]2CCCN2)cc1F | 1.9 | 10.2 | 2.6 | 25
12 | CN[C@@H](C)c1ccc(N2CC[C@H](NS(=O)(=O)c3ccc4cc(Cl)ccc4c3)C2=O)c(F)c1 | – | – | – | > 10
